Test results: ChEMBL document CHEMBL2169797, “Rediocide A, an Insecticide, induces G-protein-coupled receptor desensitization via activation of conventional protein kinase C” (J Nat Prod, 2012)
The source made the active and inactive calls. The calls are words filed in the database; no cut-off is given here.

Experiments:
[1] = biological target: Protein kinase C alpha type (Homo sapiens) (UniProt P17252); test: Activation of human GFP-tagged PKCalpha expressed in HEK293 cells assessed as translocation from cytoplasm to membrane at 1 uM after 30 mins by Hoechst staining-based fluorescence microscopy; assay type: cell-based
Procedure, shortened: (§1)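 HEK293 cells transfected with pCR259hPKCα-GFP, grown overnight on coverslips. Pretreated 15 min at 37 °C with GF109203 X or vehicle, then stimulated 30 min. Fixed in 4% formaldehyde/PBS, nuclei stained with Hoechst 33342 10 min at room temperature. GFP-PKCα membrane translocation imaged by inverted fluorescence microscopy.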

HEK293 = test: (§2) Inhibition of Drosophila MthB expressed in HEK293 cells assessed as inhibition of SunA1-30-induced calcium influx incubated for 10 mins prior to SunA1-30 addition by Fluo-4-AM based fluorimetry; assay type: cell-based
Procedure, shortened: (§3)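 HEK293 cells stably co-expressing the receptor and Gα16, seeded 3 × 10^4/well overnight. Loaded with 2 μM Fluo-4 AM in HBSS (pH 7.4, 250 μM sulfinpyrazone) 45 min at 37 °C, then pretreated with compound. Receptor-specific agonist added (SunA1-30 for Mth-B). Calcium recorded at ex 485/em 525 nm. IC50 from nonlinear regression; mean ± SEM, n = 3.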

[2] = as §2; assay type: cell-based; procedure, shortened: as §3
Glucagon receptor [3] = biological target: T1, Glucagon receptor (Homo sapiens, UniProt P47871); test: Agonist activity at GCGR expressed in HEK293 cells assessed as calcium influx at 1 uM by Fluor-4-AM based fluorimetry in presence of GF109203X; assay type: functional, cell-based
T1 sequence (P47871 whole entry): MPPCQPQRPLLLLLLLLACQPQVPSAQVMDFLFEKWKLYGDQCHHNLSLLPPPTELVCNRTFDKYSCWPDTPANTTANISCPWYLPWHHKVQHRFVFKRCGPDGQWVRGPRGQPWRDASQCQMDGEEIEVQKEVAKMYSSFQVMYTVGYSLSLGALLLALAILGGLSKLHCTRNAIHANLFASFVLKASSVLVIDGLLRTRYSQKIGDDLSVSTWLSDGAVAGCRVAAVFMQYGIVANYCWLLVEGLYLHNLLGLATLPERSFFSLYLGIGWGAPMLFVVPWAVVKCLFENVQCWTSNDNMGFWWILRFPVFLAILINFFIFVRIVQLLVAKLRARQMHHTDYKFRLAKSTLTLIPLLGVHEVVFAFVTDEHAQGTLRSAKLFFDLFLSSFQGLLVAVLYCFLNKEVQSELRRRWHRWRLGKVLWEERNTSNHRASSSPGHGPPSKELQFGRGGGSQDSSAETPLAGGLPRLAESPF
Procedure, shortened: (§4)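 Setup as for the GCGR calcium assay (stable GCGR/Gα16 HEK293, 2 μM Fluo-4 AM, HBSS pH 7.4). Cells preincubated 15 min with 10 μM GF109203X. Then first stimulation with compound, 100 nM glucagon or 1% DMSO. After 30 min cells washed, restimulated with 100 nM glucagon, calcium read at ex 485/em 525 nm. Three independent experiments in triplicate.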

Glucagon receptor [4] = biological target: T1, Glucagon receptor; test: Inhibition of GCGR expressed in HEK293 cells assessed as inhibition of calcium influx after 10 mins by Fluo-4-AM based fluorimetry; assay type: functional, cell-based
Procedure, shortened: (§5)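 HEK293 cells stably co-expressing GCGR and Gα16 (G418/blasticidin selected) were seeded at 3 × 10^4 cells/well and cultured overnight. They were loaded with 2 μM Fluo-4 AM in HBSS (pH 7.4, 250 μM sulfinpyrazone) at 37 °C for 45 min, held 10 min at room temperature, then given agonist. Calcium was read at ex 485/em 525 nm. IC50 came from nonlinear regression, means ± SEM, n = 3.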

[5] = biological target: T2, Protein kinase C (PKC) (Homo sapiens) (UniProt O94806+P41743+P17252+P05129+Q05655+P05771+Q05513+Q02156+P24723+Q15139+Q04759); test: Induction of PKC phosphorylation in HEK293 cells at 1 uM by Western blot analysis; assay type: cell-based; details: TDE = time-dependent effect
Procedure, shortened: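 HEK293 cells serum-starved 4 h, then treated for various durations at 37 °C, with 100 nM TPA as reference. Lysates run on 10% SDS-PAGE and immunoblotted with an antibody detecting phosphorylated conventional and novel PKC isoforms (1:1000). Signal normalized to GAPDH, detected by ECL. Mean ± SEM, n = 3; two-tailed t test.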

[6] = biological target: T2, Protein kinase C (PKC) (Homo sapiens); test: Induction of PKC phosphorylation in HEK293 cells at 1 uM by Western blot analysis in presence of GF109203 X; assay type: cell-based
Procedure, shortened: (§6)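 Serum-starved (4 h) HEK293 cells. Phospho-PKC induced by compound (1 μM) or TPA (100 nM), each in the presence of GF109203 X (1 μM) or rottlerin (10 μM). Read by Western blot with phospho-PKC antibody, normalized to GAPDH. Mean ± SEM, n = 3; two-tailed t test.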

Glucagon receptor [7] = biological target: T1, Glucagon receptor; test: Activation of pDsRed-tagged GCGR expressed in HEK293 cells assessed as receptor internalization at 1 uM incubated after 30 mins by Hoechst staining-based fluorescence microscopy; assay type: cell-based
Procedure, shortened: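 HEK293 cells transfected with pDsRed-GCGR, grown overnight on coverslips. Stimulated 30 min at 37 °C, with 1% DMSO as negative control. Fixed in 4% formaldehyde/PBS, nuclei stained with Hoechst 33342. Surface versus internalized receptor scored by fluorescence microscopy.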

Glucagon receptor [8] = biological target: T1, Glucagon receptor; test: Induction of GCGR desensitization expressed in HEK293 cells assessed as reduction in glucagon-induced calcium influx at 1 uM incubated for 30 mins prior to glucagon-induction by Fluo-4-AM based fluorimetry; assay type: functional, cell-based
Procedure, shortened: (§7)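 HEK293 cells stably co-expressing GCGR and Gα16, selected with G418/blasticidin, seeded 3 × 10^4/well overnight. Loaded with 2 μM Fluo-4 AM in HBSS with sulfinpyrazone, pH 7.4, 45 min at 37 °C. First stimulation with compound, 100 nM glucagon or 1% DMSO. After 30 min cells washed and restimulated with 100 nM glucagon. Calcium read at ex 485/em 525 nm. Three independent experiments, each in triplicate.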

Glucagon receptor [9] = biological target: T1, Glucagon receptor; test: Agonist activity at GCGR expressed in HEK293 cells assessed as calcium influx at 1 uM by Fluor-4-AM based fluorimetry; assay type: functional, cell-based; procedure, shortened: as §7
[10] = biological target: T2, Protein kinase C (PKC) (Homo sapiens); test: Induction of PKC phosphorylation in HEK293 cells at 1 uM by Western blot analysis in presence of rotterin; assay type: cell-based; procedure, shortened: as §6
Glucagon receptor [11] = biological target: T1, Glucagon receptor; test: Induction of GCGR desensitization expressed in HEK293 cells assessed as reduction in glucagon-induced calcium influx at 1 uM incubated for 30 mins prior to glucagon-induction by Fluo-4-AM based fluorimetry in presence of GF109203X; assay type: functional, cell-based; procedure, shortened: as §4
[12] = biological target: T3, C-C chemokine receptor type 6 (Homo sapiens, UniProt P51684); test: Inhibition of CCR6 expressed in HEK293 cells assessed as inhibition of calcium influx after 10 mins by Fluo-4-AM based fluorimetry; assay type: functional, cell-based; procedure, shortened: as §3
T3 sequence (P51684 whole entry): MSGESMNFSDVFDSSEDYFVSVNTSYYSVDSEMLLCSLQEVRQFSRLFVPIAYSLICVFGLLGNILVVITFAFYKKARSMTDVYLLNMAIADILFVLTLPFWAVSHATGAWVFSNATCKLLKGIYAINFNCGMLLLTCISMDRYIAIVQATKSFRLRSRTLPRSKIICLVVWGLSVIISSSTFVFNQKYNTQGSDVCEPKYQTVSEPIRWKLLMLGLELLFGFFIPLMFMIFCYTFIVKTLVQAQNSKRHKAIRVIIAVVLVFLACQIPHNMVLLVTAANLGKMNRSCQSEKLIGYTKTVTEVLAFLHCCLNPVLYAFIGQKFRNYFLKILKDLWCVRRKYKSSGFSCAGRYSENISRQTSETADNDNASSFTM

[13] = biological target: T4, Alpha-1B adrenergic receptor (Homo sapiens, UniProt P35368); test: Inhibition of adrenergic receptor 1b receptor expressed in HEK293 cells assessed as inhibition of calcium influx after 10 mins by Fluo-4-AM based fluorimetry; assay type: functional, cell-based; procedure, shortened: as §3
T4 sequence (P35368 whole entry): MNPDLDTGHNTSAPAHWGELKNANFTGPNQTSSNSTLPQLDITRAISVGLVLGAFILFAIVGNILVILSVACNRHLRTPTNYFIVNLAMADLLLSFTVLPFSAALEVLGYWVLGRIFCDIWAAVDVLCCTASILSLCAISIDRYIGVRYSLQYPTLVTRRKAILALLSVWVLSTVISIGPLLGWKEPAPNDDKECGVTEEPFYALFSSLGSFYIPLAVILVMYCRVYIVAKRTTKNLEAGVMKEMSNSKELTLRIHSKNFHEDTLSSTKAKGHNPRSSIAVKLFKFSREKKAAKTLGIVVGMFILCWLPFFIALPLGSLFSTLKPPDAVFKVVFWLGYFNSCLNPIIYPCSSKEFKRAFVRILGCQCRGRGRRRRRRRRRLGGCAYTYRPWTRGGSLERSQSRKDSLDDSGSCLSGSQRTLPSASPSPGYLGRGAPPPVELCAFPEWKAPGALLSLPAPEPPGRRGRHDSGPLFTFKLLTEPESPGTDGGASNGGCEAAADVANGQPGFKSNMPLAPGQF

[14] = biological target: Protein kinase C alpha type (Homo sapiens) (UniProt P17252); test: Activation of human GFP-tagged PKCalpha expressed in HEK293 cells assessed as translocation from cytoplasm to membrane at 1 uM after 30 mins by Hoechst staining-based fluorescence microscopy in presence of GF109203X; assay type: cell-based; procedure, shortened: as §1
[15] = biological target: T5, Alpha-1A adrenergic receptor (Homo sapiens, UniProt P35348); test: Inhibition of adrenergic receptor 1a expressed in HEK293 cells assessed as inhibition of calcium influx after 10 mins by Fluo-4-AM based fluorimetry; assay type: functional, cell-based; procedure, shortened: as §3
T5 sequence (P35348 whole entry): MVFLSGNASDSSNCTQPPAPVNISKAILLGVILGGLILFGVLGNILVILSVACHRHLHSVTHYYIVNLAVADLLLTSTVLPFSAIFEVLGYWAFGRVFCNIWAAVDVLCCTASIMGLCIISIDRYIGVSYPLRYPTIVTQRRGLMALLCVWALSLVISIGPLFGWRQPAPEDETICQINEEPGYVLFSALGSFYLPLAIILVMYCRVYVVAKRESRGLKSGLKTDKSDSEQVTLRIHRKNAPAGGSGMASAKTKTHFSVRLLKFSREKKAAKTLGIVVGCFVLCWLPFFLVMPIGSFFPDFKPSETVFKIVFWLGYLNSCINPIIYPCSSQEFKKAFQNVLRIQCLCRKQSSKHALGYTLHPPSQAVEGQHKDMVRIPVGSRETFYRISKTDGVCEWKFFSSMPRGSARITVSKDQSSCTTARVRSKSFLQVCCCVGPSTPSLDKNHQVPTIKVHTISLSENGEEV

Glucagon receptor [16] = biological target: T1, Glucagon receptor; test: Induction of GCGR desensitization expressed in HEK293 cells assessed as reduction in glucagon-induced calcium influx at 1 uM incubated for 30 mins prior to glucagon-induction by Fluo-4-AM based fluorimetry in presence of rottlerin; assay type: functional, cell-based
Procedure, shortened: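 Stable GCGR/Gα16 HEK293 cells loaded with 2 μM Fluo-4 AM, then preincubated 15 min with 10 μM rottlerin. First stimulation with compound, 100 nM glucagon or DMSO. After 30 min cells washed and restimulated with 100 nM glucagon. Intracellular calcium recorded at ex 485/em 525 nm. Three independent experiments in triplicate.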

Glucagon receptor [17] = biological target: T1, Glucagon receptor; test: Agonist activity at GCGR expressed in HEK293 cells assessed as calcium influx at 100 nM by Fluor-4-AM based fluorimetry; assay type: functional, cell-based; procedure, shortened: as §5
Glucagon receptor [18] = biological target: T1, Glucagon receptor; test: Induction of GCGR desensitization expressed in HEK293 cells assessed as reduction in calcium influx at 100 nM incubated for 30 mins prior to second-induction by Fluo-4-AM based fluorimetry; assay type: functional, cell-based
Procedure, shortened: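 GCGR/Gα16 stable HEK293 cells were loaded with Fluo-4 AM and given a first stimulation (100 nM glucagon or test agent; 1% DMSO as the negative control). After a 30 min incubation, cells were washed and restimulated with 100 nM glucagon, and intracellular calcium was recorded at ex 485/em 525 nm. There were three independent experiments, each in triplicate.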

Glucagon receptor [19] = biological target: T1, Glucagon receptor; test: Activation of pDsRed-tagged GCGR expressed in HEK293 cells assessed as receptor internalization at 100 nM incubated after 30 mins by Hoechst staining-based fluorescence microscopy; assay type: cell-based
Procedure, shortened: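 HEK293 cells transfected with pDsRed-GCGR were seeded on coverslips, cultured overnight, then stimulated at 37 °C for 30 min, with 1% DMSO as the negative control. Cells were fixed in 4% formaldehyde in PBS and nuclei were stained with Hoechst 33342 for 10 min at room temperature. Receptor surface versus internalized location was judged by fluorescence microscopy.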

Glucagon receptor [20] = biological target: T1, Glucagon receptor; test: Agonist activity at GCGR expressed in HEK293 cells assessed as calcium influx at 100 nM by Fluor-4-AM based fluorimetry in presence of GF109203X; assay type: functional, cell-based
Procedure, shortened: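 Fluo-4 AM-loaded GCGR stable HEK293 cells were preincubated with 10 μM GF109203X for 15 min, then stimulated with 100 nM glucagon, test agent or 1% DMSO. After 30 min they were washed and restimulated with 100 nM glucagon, with calcium read fluorimetrically. There were three independent experiments, each in triplicate.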

Q: What does the source list for `CC(C)CC(=O)O[C@H]1/C=C/C=C/C(=O)O[C@H]2[C@@H](C)C[C@@H]3[C@]2(O)[C@H](O)[C@@]2(CO)O[C@H]2[C@H]2[C@H]4OC5(c6ccccc6)O[C@@H]([C@@H](C)[C@@]23O5)[C@@]4(O)[C@](C)(O)C[C@H]2CC[C@H]1[C@H]2C` [REDIOCIDE A]?
A: Activity [1]: Active; inhibition (HEK293): Dose-dependent effect; IC50 [2]: 88 nM; Activity (Glucagon receptor [3]): inactive; IC50 (Glucagon receptor [4]): 4 nM; Activity [5]: tde; Activity [6]: inactive; Activity (Glucagon receptor [7]): Active; Activity (Glucagon receptor [8]): Active; Activity (Glucagon receptor [9]): inactive; Activity [10]: Active; Activity (Glucagon receptor [11]): inactive; IC50 [12]: 261 nM; IC50 [13]: 215 nM; Activity [14]: inactive; IC50 [15]: 13 nM; Activity (Glucagon receptor [16]): Active

Q: For GLUCAGON, which Activity (Glucagon receptor [17]) is on record?
A: Active

Q: And the Activity (Glucagon receptor [18])?
A: Active

Q: And the Activity (Glucagon receptor [19])?
A: Active

Q: What about the Activity (Glucagon receptor [20]) of the same molecule?
A: Active
